Bioassay records (PubChem BioAssay)
OX1R antag-1 = antagonists of human orexin 1 receptor (OX1R); Orexin/Hypocretin receptor type 1 (Homo sapiens), O43613; OX1R-expressing cells, FRET antagonist read-out; inhibition, % at 6.6 µM; actives 1.8% (n = 330,000); AID 485270, 2010; in the data active = inhibition mostly above about 38%, no sharp cut-off; inactive = mostly below about 40%;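 note: 0% = agonist challenge alone and 100% = reference antagonist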
Target sequence (O43613 whole entry, looked up): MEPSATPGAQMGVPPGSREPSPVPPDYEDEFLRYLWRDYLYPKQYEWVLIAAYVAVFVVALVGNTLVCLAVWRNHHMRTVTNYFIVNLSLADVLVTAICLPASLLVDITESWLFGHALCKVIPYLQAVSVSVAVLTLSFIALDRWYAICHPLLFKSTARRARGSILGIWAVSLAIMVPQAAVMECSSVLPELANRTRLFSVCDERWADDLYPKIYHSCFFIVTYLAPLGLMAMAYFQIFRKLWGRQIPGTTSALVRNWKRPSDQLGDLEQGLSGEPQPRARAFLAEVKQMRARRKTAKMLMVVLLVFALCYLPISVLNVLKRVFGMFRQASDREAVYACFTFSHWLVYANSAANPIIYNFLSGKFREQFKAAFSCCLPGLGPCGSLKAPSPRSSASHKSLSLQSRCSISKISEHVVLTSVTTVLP
TAAR1 antagonist = human TAAR1 antagonists, primary screen, Fluo-8 calcium fluorescence, CHO RD-HGA16 cells. Trace amine-associated receptor 1 (Homo sapiens), Q96RJ0. antagonist. inhibition, % at 3 µM. actives 1.5% (n = 360,000);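 active = inhibition above a per-plate cutoff, the mean inhibition of test compounds on that plate plus 3 SD, cut at about 49% in these data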;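 note: 0% = DMSO plus EC80 beta-PEA response and 100% = DMSO alone without agonist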
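Test system: hTAAR1-expressing CHO RD-HGA16 cells, Gα16-coupled; Probe or stimulus: EC80 β-phenethylamine stimulus; Compound dosing: single nominal final test compound concentration of 3 µM; Timing: 140 s kinetic read after compound, 140 s after agonist; Signal: Fluo-8 calcium-sensitive fluorescence; Measure: % inhibition of agonist calcium response; Controls: DMSO and EC80 PEA controls.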
CHO parental Ca = ATP-evoked calcium signal inhibitors, parental CHO, primary screen, counter-screen for OX1R antagonist project, cell-based, fluorescence, Fluo-8 calcium dye. parental CHO-K1, ATP-induced calcium, Fluo-8 fluorescence. actives 0.63% (n = 330,000). inhibition, % at 5.6 µM;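 active = inhibition above that plate's mean sample inhibition plus 3 SD, cut at about 26% in these data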;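 note: 0% = ATP-challenged DMSO wells and 100% = DMSO wells without ATP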
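Material: Parental CHO cells | Reagent: ATP | Compound dosing: Single nominal dose of 5.6 µM per compound | Detection: Intracellular calcium via Fluo-8 no-wash fluorescent dye | Read-out: % inhibition of ATP-induced calcium mobilization | Benchmarks: Low control ATP plus DMSO, high control DMSO only | Replicates: Singlicate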
OX1R antag-2 = OX1R (HCRTR1) antagonists, primary screen, fluorescence, CHO/OX1R cells, Fluo-8 calcium, orexin A; Orexin/Hypocretin receptor type 1 (Homo sapiens), O43613; Fluo-8 calcium fluorescence; inhibition, % at 5 µM; actives 0.43% (n = 330,000);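 active = inhibition above its plate's threshold, mean inhibition of all tested compounds on the plate plus 3 SD, cut at about 37% in these data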;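 note: 0% = orexin A challenge wells and 100% = SB-334867-A antagonist wells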
TAAR1 ag = human TAAR1 agonists, primary screen, Fluo-8 calcium fluorescence, CHO RD-HGA16 cells. Trace amine-associated receptor 1 (Homo sapiens), Q96RJ0. vehicle wells 0%, saturating PEA agonist 100%. activation, % at 3 µM. actives 0.99% (n = 360,000). AID 624467, 2012;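 active = activation above the mean activation of all test compounds in the run plus 3 SD, cut at about 38% in these data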
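System: CHO-derived RD-HGA16 cells with stable Gα16 and human TAAR1 / Times: 17-24 h plating, Fluo-8 75 min 37 °C, 30 min RT / Technique: calcium-sensitive Fluo-8 signal, excitation 470-495, emission 515-575 nm / Measure: % activation relative to PEA EC100 response / Benchmarks: DMSO and PEA EC100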
Active calls of the source: *; nt = no result shown. Hits are enriched below; roughly 4% of the tested compounds scored in any of these assays.

SMILES | OX1R antag-1 | TAAR1 antagonist | CHO parental Ca | OX1R antag-2 | TAAR1 ag
CC(C)(C)OC(=O)N1CCC(CC2CC(c3ccccc3)=NO2)(C(=O)NCc2ccccc2)CC1 (stereo not drawn) | 7 | 30 | -21 | -41 | 7
CC(=O)Nc1cccc(NC(=O)/C=C/c2ccc(S(=O)(=O)N3CCOCC3)cc2)c1 | 11 | 2 | -19 | 10 | 2
O=C1N=NC2=C1c1c3ccccc3c(O)n1CC2 | 56* | -12 | 8 | -8 | 1
COc1ccc(CCN(C)C(=O)c2cc(-c3ccccc3)nc3ccc(C)cc23)cc1OC | 70* | 2 | -22 | -11 | 0
CCOc1ccccc1NC(=O)c1nc(S(=O)(=O)Cc2ccccc2)ncc1Cl | 12 | 30 | 2 | 10 | -1
CC(C)c1ccc(NC(=O)CSC(C)c2nc3ccccc3c(=O)[nH]2)cc1 (stereo not drawn) | 63* | 4 | -5 | 2 | 2
O=C(Nc1cccc(-c2cn3ccccc3n2)c1)c1ccccc1 | 53* | 7 | -20 | -14 | 6
Nc1ccn([C@@H]2O[C@H](C(=O)N[C@H](Cc3ccccc3)C(=O)N3CCN(CCO)CC3)[C@@H](O)[C@H]2O)c(=O)n1 | nt | -7 | nt | nt | 2
Oc1cc(NCCc2cccnc2)cc2cccnc12 | 66* | 7 | -14 | -26 | 6
O=S(=O)(c1ccc(NC(=S)NCc2ccc(F)cc2)cc1)N1CCOCC1 | 4 | 27 | 11 | -6 | 44*
CCCC(=O)c1cc(F)c(N2CCOCC2)cc1C | 2 | 3 | 0 | -8 | 3
COc1cc(-c2cc(C(=O)Nc3cc(S(=O)(=O)N4CCOCC4)ccc3C)c3ccccc3n2)cc(OC)c1OC | nt | 49* | nt | nt | 17
COCCOC(=O)c1c(C)oc2ccc(NS(=O)(=O)c3ccccc3)cc12 | 14 | 3 | -23 | -9 | -1
O=C1NCCCC1C(=O)N/N=C/c1ccc([N+](=O)[O-])cc1 (stereo not drawn) | 54* | -26 | -6 | -12 | 2
O=C(/C=C/c1ccc([N+](=O)[O-])cc1)NCc1ccccn1 | 75* | 5 | -6 | -1 | 0
Oc1ccc(Cl)cc1Cc1cc(Cl)ccc1O | 46* | 20 | 26 | 4 | 3
Cc1cc(/C=N/Nc2nc(N)ncc2[N+](=O)[O-])c(C)n1-c1ccccc1F | 44* | nt | -34 | -37 | nt
CN1/C(=C/C2CC(=O)N(c3cccc4ccccc34)C2=O)C(C)(C)c2ccccc21 (stereo not drawn) | 13 | 50* | -12 | -1 | 16
CCc1nnc(N/N=C/c2cc(Br)c(O)cc2O)n1N | 72* | -15 | -2 | -16 | 7
CCN(c1ccccc1)S(=O)(=O)c1ccc(Cl)c(NC(=O)CN2CCCCCC2)c1 | 87* | 23 | 73* | 32 | 1
CCN(CC)S(=O)(=O)c1ccc2nc(NC(=O)c3ccco3)sc2c1 | 9 | 10 | -15 | -16 | 7
CN1/C(=C\P(=O)(N(C)C)N(C)C)C(C)(C)c2ccccc21 | 25 | 9 | 45* | 77* | 13
O=[N+]([O-])c1ccc(NC2CCN(Cc3ccccc3)CC2)c([N+](=O)[O-])c1 | 32 | 1 | -16 | -30 | 0
COc1cc(C(=O)OCC(=O)N2CCCC2=O)cc(OC)c1C | 3 | -10 | -6 | 8 | 8
CC(C)CC(=O)Nc1nnc(-c2ccco2)s1 | -3 | -10 | -10 | -8 | 7
SMILES | OX1R antag-1 | TAAR1 antagonist | CHO parental Ca | OX1R antag-2 | TAAR1 ag
CC(C)(C)OC(=O)C[C@@H]1C/C=C\C[C@@H](CC(=O)N(CCO)Cc2ccccc2)C(=O)N[C@@H](c2ccccc2)COC1=O | 12 | 49* | -17 | -41 | 15
COc1ccc2c(c1)NC(c1ccc(N(C)C)cc1)c1cccn1-2 (stereo not drawn) | 67* | 1 | -10 | 6 | -3
CN(C)c1ccc(-c2nc3ccccc3c(=O)[nH]2)cc1 | 57* | -45 | -4 | 17 | 5
CC(C)[C@H](NC(=O)OCc1ccccc1)C(=O)OCC(=O)c1ccccc1 | 10 | -3 | -19 | -24 | 1
S=c1nc2ccccc2c2nc(-c3ccccc3Cl)[nH]n12 | 57* | -15 | -7 | -6 | 0
Nc1ccccc1N=c1ssnc1Cl | nt | -26 | nt | nt | 2
CCOC(=O)CSc1nc(N2CCOCC2)c2c(c1C#N)CC(C)(C)N(C)C2 | 46* | 3 | -27 | -31 | 9
O=C(O)C1CCN(C(=O)c2ccc3c(c2)OCO3)CC1 | -2 | 9 | -2 | 7 | 0
O=C(COc1ccc(S(=O)(=O)N2CCCC2)cc1Cl)Nc1ccc2c(c1)OCO2 | 14 | 50* | -7 | -7 | 10
COc1cc(/C=C/c2nnc3c4ccccc4ncn23)cc(OC)c1OC | 65* | 42 | -3 | -3 | 12
O=C(Nc1ccccc1N1CCCCC1)c1cccc([N+](=O)[O-])c1 | 19 | -22 | -24 | -46 | -1
CC(C(=O)Nc1ccc2c(c1)OCO2)c1ccc([N+](=O)[O-])cc1 (stereo not drawn) | 9 | 15 | 6 | -14 | 37
COc1ccc(-c2coc3c(C(=O)NCc4ccc(F)c(F)c4)cccc23)c(C)c1 | nt | 41 | nt | nt | 2
O=S(=O)(NC1CCCCC1Oc1ccccc1)c1ccccc1 (stereo not drawn) | 35 | -9 | -18 | -19 | -1
Cc1ccc(-c2cn3cccnc3n2)cc1NC(=O)c1c(-c2ccccc2Cl)noc1C | 26 | 15 | -3 | -31 | 1
Cc1ccccc1C(=O)Nc1cccc(-c2cn3ccccc3n2)c1 | 73* | 36 | -20 | -24 | 13
O=[N+]([O-])c1ccc(NCCNCCOc2nonc2-c2ccccc2)c([N+](=O)[O-])c1 | 43* | 7 | 5 | -17 | 6
COC(=O)[C@H](Cc1ccccc1)N[C@H](c1ccc(OC)cc1)[C@@H](O)Cc1ccccc1 | nt | 6 | nt | nt | 0
Cc1cnc(NC(=O)Nc2ccc(Cl)cc2)s1 | 23 | 21 | 0 | -4 | 40*
COc1ccccc1NC(=O)c1[nH]c(C)c(C(C)=O)c1C | 15 | 5 | -25 | -35 | 2
Cc1cc(OC(F)F)ccc1NC(=O)Nc1ccc([N+](=O)[O-])cc1 | 24 | -1 | 57* | 32 | 9
COc1ccc(/C=N/NC(=O)c2ccoc2C)cc1COc1c(C)cccc1C | 37 | 68* | 74* | 51* | 6
O=C1c2cccc3cc([N+](=O)[O-])cc(c23)C(=O)N1CC1CCCO1 (stereo not drawn) | 60* | -13 | -4 | -22 | 0
COc1ccc2nc(NC(C)=O)sc2c1 | 22 | -2 | 13 | -7 | 3
